Assay outcomes deposited in PubChem BioAssay by several laboratories.
CSN deneddyl inh: inhibitors of CSN-mediated cullin deneddylation, primary screen, biochemical, fluorescence polarization, uHTS | Purified CSN, SCF-Nedd8-OG deneddylation | inhibition, % at 12.5 µM | 0.38% of 360,000 active;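 active = pattern-corrected inhibition above about 35%, with an unprinted fluorescence ratio check between 0.5 and 1.5, limit read from the data, passing the limit was not always enough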;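 also: 0% = enzyme with substrate and 100% = substrate without enzyme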
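Test system: purified human Csn5 enzyme expressed in HEK293T cells. Amount: 0.24 nM enzyme. Reagent: SCFSkp2-Nedd8OG substrate at 10 nM final. Schedule: 90 min incubation of compound, enzyme and substrate at room temperature. Detection: fluorescence polarization. Read-out: % inhibition of substrate cleavage by Csn5.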
HNF4A DNA FP: change in binding of human HNF4A to DNA, primary screen, biochemical, fluorescence polarization, FITC-DNA | Hepatocyte nuclear factor 4-alpha (Homo sapiens), P41235 | 1 h | activity change, % at 10 µM | 0.3% of 360,000 active; in the data active = activity change above about 30%, passing the limit was not always enough
ARFGAP1 inhibitor: inhibitors of rat ARFGAP1 GAP activity, primary screen, biochemical, fluorescence polarization, GDP tracer; ADP-ribosylation factor GTPase-activating protein 1 (Rattus norvegicus), Q62848; inhibition, % at 16.5 µM; AID 651572, 2012; 0.26% of 360,000 active; Arfgap1-stimulated ARF1 GTP hydrolysis, GDP FP detection;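 active = inhibition above a per-plate limit, mean inhibition of low control wells plus 3 SD, cut at about 25% in these data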;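 also: 0% = DMSO wells with enzyme and 100% = wells lacking Arfgap1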
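System: truncated rat Arfgap1 GAP domain / Benchmarks: high control wells lacking Arfgap1, low control full reaction with DMSO / Times: compound-enzyme preincubation 20 min, reaction 120 min, detection 60 min, 25 °C / Repeats: one replicate per compound / Also added: human ARF1(Δ1-17)-GTP substrate / Measured by: Tracer-displacement fluorescence polarization with EDTA stop, 620/688 nm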
ASAP1 GAP inh: inhibitors of human ASAP1 ArfGAP activity, primary screen, biochemical, fluorescence polarization; ASAP1-stimulated ARF1 GTP hydrolysis, GDP FP detection; inhibition, % at 16.5 µM; Arf-GAP with SH3 domain, ANK repeat and PH domain-containing protein 1 (Homo sapiens), …; 0.19% of 360,000 active; in the data active = inhibition above about 25%;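 also: 0% = vehicle with enzyme and substrate and 100% = no enzyme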
CSN deneddyl val: Csn5 deneddylation inhibitors, confirmation, biochemical, fluorescence polarization, single concentration, SCF-Nedd8OG substrate | shares compounds with CSN deneddyl inh | Csn5 deneddylation of SCF-Nedd8OG, 90 min | inhibition, % at 16.6 µM | 62% of 540 active | AID 720654, 2013; in the data active = inhibition above about 50%;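 also: 0% = DMSO with enzyme and 100% = no enzyme wells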
MMP-2 counter: MMP-2 protease inhibition counter-screen, confirmation, counter-screen for CSN deneddylation inhibitor project, biochemical, fluorescence, single concentration. shares compounds with CSN deneddyl inh. recombinant MMP-2, FRET substrate fluorescence, 60 min. inhibition, % at 16.6 µM. 33% of 540 active;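 active = corrected plate-normalized z-score of 5 or more, or -5 or less, or inhibition of 15% or more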;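 also: plate controls were DMSO wells with enzyme for no effect and buffer wells lacking MMP-2 for full effect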
Thrombin cntr: thrombin (bovine) inhibition, counter-screen for CSN hits; shares compounds with CSN deneddyl inh; bovine thrombin cleavage of Ub4-pepOG, fluorescence polarization; inhibition, % at 16.6 µM; 49% of 540 active;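 active = inhibition at or above a set limit, with a fluorescence interference ratio between 0.5 and a set maximum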
Target sequence (P00735 whole entry, looked up): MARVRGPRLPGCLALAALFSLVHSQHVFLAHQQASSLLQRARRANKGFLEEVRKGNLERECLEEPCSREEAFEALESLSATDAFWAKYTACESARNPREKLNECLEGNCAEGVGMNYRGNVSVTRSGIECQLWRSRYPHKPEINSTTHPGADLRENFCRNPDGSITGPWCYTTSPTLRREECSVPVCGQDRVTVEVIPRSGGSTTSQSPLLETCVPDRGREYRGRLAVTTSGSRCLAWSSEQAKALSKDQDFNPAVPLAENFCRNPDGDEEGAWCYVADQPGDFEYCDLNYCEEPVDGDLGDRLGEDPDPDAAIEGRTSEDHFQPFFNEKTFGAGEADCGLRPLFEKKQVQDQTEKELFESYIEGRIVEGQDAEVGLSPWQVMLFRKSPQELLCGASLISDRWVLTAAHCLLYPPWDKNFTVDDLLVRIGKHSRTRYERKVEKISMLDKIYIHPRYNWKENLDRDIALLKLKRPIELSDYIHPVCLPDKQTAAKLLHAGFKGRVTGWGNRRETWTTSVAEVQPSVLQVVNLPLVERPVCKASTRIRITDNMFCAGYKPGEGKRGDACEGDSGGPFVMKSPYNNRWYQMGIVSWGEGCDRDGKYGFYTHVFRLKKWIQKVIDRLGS
The depositor's hits bear a star; x = no result given; + = active, no number; ! = not confirmed by another sample. Only some compounds are listed: those with a hit (about 0.95% of all), similar ones and a draw of the others.

SMILES	CSN deneddyl inh	HNF4A DNA FP	ARFGAP1 inhibitor	ASAP1 GAP inh	CSN deneddyl val	MMP-2 counter	Thrombin cntr
N#CC1=C(N)SC(N)=C(C#N)C1c1ccnc2ccccc12	45*	39*	9	15	135*	-16	30*
COc1ccc(Cl)cc1NC(=O)c1cccc(NC(=O)CCC(=O)O)c1	-10	-2	3	-5	x	x	x
CSc1ccc(C2C(C#N)=C(N)Oc3c2ccc(=O)c2c(C)oc(C)c32)cc1 (stereo not drawn)	49*	31	-3	2	95*	4	15
CN(C)CCNc1ncnc2sc(-c3ccccc3)cc12	-5	2	-13	-8	x	x	x
NS(=O)(=O)c1ccc(-c2ccc(/C=C3\SC(=S)N(C4CCS(=O)(=O)C4)C3=O)o2)cc1 (stereo not drawn)	70*	130	5	12	87*	-46*	46
COc1ccc(C=C2C(=O)OC(C)(C)OC2=O)cc1OC	-1	1	-4	4	x	x	x
CC(O)CC(=O)OC[C@]12CC[C@H]3[C@@](C)(CC[C@H]4C(C)(C)CCC[C@]34C)[C@@H]1CC(C1=CC(=O)OC1O)O2 (stereo partly drawn)	46*	-6	-15	-5	31	2	-4
CCOC(=O)C1=C(C)N=c2sc(=Cc3cc(Cl)c(OCC(=O)O)c(Cl)c3)c(=O)n2C1c1cccc(OC)c1 (stereo not drawn)	64*	97*	0	-2	17	2	49*
O=C1/C(=C/c2ccc(O)cc2)SC(=S)N1CC1CCCO1 (stereo not drawn)	94*	91*	-5	3	44	-22	46
CC1(C)Cc2c(c(=S)nc(-c3ccccc3)n2CCO)CO1	4	4	-20	13	x	x	x
CC(C)CC(=NNC(=O)c1ccncc1)c1cc(Cl)ccc1O	63*	98	-2	-6	71*	-51*	46*
CCC1=NN2C(=N)/C(=C\c3ccc(SCc4ccco4)o3)C(=O)N=C2S1	78*	22	12	5	45	16*	17*
CN(C)c1ccc(/C=C2/C[N+](C)(C)C/C(=C/c3ccc(N(C)C)cc3)C2=O)cc1	94*	19	11	3	3	-41*	114*
COc1ccc(S(=O)(=O)N2CCCc3nc(-c4ccc(Br)cc4)ccc32)cc1	x	x	2	-4	x	x	x
O=C(Cc1c[nH]c2ccccc12)Nc1ccc(Nc2cccnc2)c(-c2cccc(Cl)c2)c1	x	x	20	7	x	x	x
Cc1cc(C(=O)CN2c3cccc4cccc(c34)S2(=O)=O)c(C)n1C	12	-3	11	11	x	x	x
O=S(=O)(c1ccc2ccccc2c1)N1CCc2ccccc21	0	1	10	-7	x	x	x
CCCc1c(Cc2cccc(F)c2)ncn1CCc1ccccc1OC	x	x	7	-5	x	x	x
N#C/C(=C/c1ccc(N2CCOCC2)o1)c1ccc(Br)cc1	80*	112	-3	14	+	-37*	-51
CCOC1=C/C(=C/c2c(N)n3nc(-c4ccccc4)sc3nc2=O)C=CC1=O	41*	32	2	-1	6	5	64*
CCC(C)c1ccc(O)c(NC(=S)NC(=O)c2cccs2)c1 (stereo not drawn)	-4	2	-5	1	x	x	x
CSc1nc(SCC(=O)O)c2sc3nc(-c4ccccc4)c4c(c3c2n1)CCC4	64*	-85	-1	0	23	30*	5
COc1cccc(C(=O)N[C@@H](Cc2cccnc2)C(=O)N2CCC[C@H]2C(=O)NCc2ccccc2)c1	x	x	-12	-9	x	x	x
N=C1/C(=C\c2ccc(-c3cccc(Cl)c3)o2)C(=O)N=C2SC=C(c3ccccc3)N12	38*	19	9	13	64*	10	23*
O=C(CCCN1C(=O)/C(=C/c2ccco2)SC1=S)Nc1cccc(C(=O)O)c1	45*	-41	-3	-3	80*	25*	1
SMILES	CSN deneddyl inh	HNF4A DNA FP	ARFGAP1 inhibitor	ASAP1 GAP inh	CSN deneddyl val	MMP-2 counter	Thrombin cntr
Cc1ccc(OCC(=O)O)c(-n2nc3ccccc3n2)c1	-2	0	3	-2	x	x	x
O=C(NCc1ccccc1C(F)(F)F)c1cccc2c1C(=O)c1ccc(N3CCC(N4CCCCC4)CC3)cc1S2(=O)=O	143*	79	7	1	-46	-45*	46*
CC1(C)Cc2c(sc(NC(=O)COc3cccc4ccccc34)c2C#N)C(C)(C)N1	101*	214*	7	0	-28	-9	-6
COc1ccc(NC(=S)Nc2ccc3nc(C)c(C)nc3c2)cc1	2	-1	20	6	x	x	x
COc1ccc(-n2c(=O)/c(=C\c3cccs3)s/c2=C(/C#N)C(=O)NCCN2CCOCC2)cc1	27	4	-5	-9	x	x	x
O=C1NN(c2ccc(Cl)cc2)C(=O)/C1=C\c1ccc(-c2cccc(C(=O)O)c2)o1	36*	-20	-1	-10	46	15*	24*
O=C(CSc1nc2c(cnn2-c2ccccc2)c(=O)[nH]1)N1CCCCC1	4	-4	-7	-1	x	x	x
C[C@H](O)[C@@H]1C(=O)N2CCc3c([nH]c4c(-c5ccccc5)cccc34)[C@@H]2C[C@@H]1N(C)C(=S)NCCc1ccccc1	x	x	-9	1	x	x	x
COc1ccc(N=C2NC(=O)/C(=C\C=C\c3ccco3)S2)cc1	46*	-19	-1	5	84*	14	4
Cc1ccc(S(=O)(=O)N2CCCCC2)cc1NC(=O)COC(=O)C1=COCCO1	-6	2	2	-14	x	x	x
Cc1[nH]c2ccccc2c1/C=N/Nc1ccc([N+](=O)[O-])cc1	49*	68*	15	21	75*	5	44*
COC(=O)[C@]12C[C@H](CC(=O)NCC3CCCCC3)C(=O)N(Cc3ccccc3)C1=C[C@H](C(C)C)O[C@@H]2C1CC1	x	x	2	14	x	x	x
Cc1cccc(N=C2NC(=O)/C(=C/C=C/c3ccco3)S2)c1	53*	2	-6	3	88*	-4	2
CN1CCc2c(sc3c2C(=O)NC(c2cccs2)N3)C1 (stereo not drawn)	4	1	-4	10	x	x	x
COC(=O)CN1CCN(C(=O)c2ccco2)CC1	-1	-3	-15	4	x	x	x
N#C/C(=C/c1ccc(N2CCOCC2)o1)C(=O)NC1CCCCC1	103*	172	1	2	120*	-5	88*
